Converted amounts (≈) assume the structure as drawn.
What was measured:
[1] = tested on: Enterovirus; assay: Antiviral activity against rhinovirus 1A using plaque-inhibition assay; type: functional; conditions: read-out: ED50 (the source's name)
Outline: (§1)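 Plaque reduction: confluent monolayers were infected with 100-200 PFU. Hela (Ohio) cells were used for rhinoviruses 10 and 1A and coxsackieviruses B4 and A9, CV-1 for poliovirus type 1 Mahoney, and LLC-MK2 for enterovirus 70. Cells were overlaid with 2.0% agar in MEM plus 4% FBS containing serial compound concentrations. Incubation was 37 °C for polio/coxsackie and 33 °C for rhino/enterovirus, with a neutral red (0.004%) second overlay. ED50 was taken from the dose-response curve.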

[2] = tested on: Poliovirus 1; assay: microbe, parasite or virus in culture; type: functional; conditions: Enterovirus C; read-out: ED50 (the source's name)
[3] = tested on: CV-1; assay: Chemotherapeutic index in CV-1 cells (chemotherapeutic index=50% cytotoxic dose/50% effective dose).; type: functional, Cercopithecidae
Outline: (§2)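 Index = 50% cytotoxic dose / 50% plaque-inhibition dose. For cytotoxicity, 200 cells/mL in suspension were mixed with 10% FBS MEM carrying serial compound dilutions and incubated 7 days at 37 °C under 5% CO2. Colonies were stained with 1% crystal violet and counted, and the 50% cytotoxic dose was read from the dose-response curve.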

[4] = tested on: HeLa; assay: Antiviral activity was measured against Hela cells injected with rhinovirus 19; type: functional, Homo sapiens
Outline: (§3)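 Rhinovirus spectrum in Hela cells: infected cultures were kept 3 days at 33 °C, stained with crystal violet and examined microscopically for cytopathic effect. The end point was 50% inhibition.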

[5] = tested on: CV-1; assay: Compound was evaluated for its failure of virucidal activity in poliovirus infected CV-1 cells at 0.5 ug/mL. virus titer 6.6*10e7 PFU/mL; type: functional, Cercopithecidae
[6] = tested on: HeLa; assay: Antiviral activity was measured against Hela cells injected with rhinovirus 1A; type: functional, Homo sapiens; outline: as §3
[7] = tested on: HeLa; assay: Antiviral activity was measured against Hela cells injected with coxsackie virus type A9; type: functional, Homo sapiens; outline: as §1
[8] = tested on: HeLa; assay: Antiviral activity was measured against Hela cells injected with rhinovirus 10; type: functional, Homo sapiens; outline: as §3
[9] = tested on: CV-1; assay: Compound was evaluated for its failure of virucidal activity in poliovirus infected CV-1 cells at 5 ug/mL. virus titer 7.1*10e7 PFU/mL; type: functional, Cercopithecidae
[10] = tested on: HeLa; assay: Antiviral activity was measured against Hela cells injected with rhinovirus 26; type: functional, Homo sapiens; outline: as §3
[11] = tested on: CV-1; assay: Compound was evaluated for its failure of virucidal activity in poliovirus infected CV-1 cells at 50 ug/mL. virus titer 7.4*10e7 PFU/mL; type: functional, Cercopithecidae
[12] = tested on: HeLa; assay: Antiviral activity was measured against Hela cells injected with coxsackie virus type B4; type: functional, Homo sapiens; outline: as §1
[13] = tested on: CV-1; assay: Compound was evaluated for chemotherapeutic index in CV-1 cells (chemotherapeutic index=50% cytotoxic dose/50% effective dose); type: functional, Cercopithecidae; outline: as §2
[14] = tested on: Enterovirus; assay: Antiviral activity against rhinovirus 10 using plaque-inhibition assay; type: functional; conditions: read-out: ED50 (the source's name); outline: as §1
[15] = tested on: LLC-MK2; assay: Antiviral activity was measured against LLC-MK2 cells injected with enterovirus 70; type: functional, Cercopithecidae; outline: as §1
[16] = tested on: CV-1; assay: Effect on time of addiction in poliovirus infected CV-1 cells treated with 1 ug/mL of compound at 4 h. virus titer 3.1*10e9; type: functional, Cercopithecidae
[17] = tested on: CV-1; assay: Effect on time of addiction in poliovirus infected CV-1 cells treated with 1 ug/mL of compound at 3 h. virus titer 1.6*10e9; type: functional, Cercopithecidae
[18] = tested on: CV-1; assay: Effect on time of addiction in poliovirus infected CV-1 cells treated with 1 ug/mL of compound at 0 h. virus titer 4.8*10e8; type: functional, Cercopithecidae
[19] = tested on: CV-1; assay: Effect on time of addiction in poliovirus infected CV-1 cells treated with 1 ug/mL of compound at 2 h. virus titer 5.0*10e8; type: functional, Cercopithecidae
[20] = tested on: CV-1; assay: Effect on time of addiction in poliovirus infected CV-1 cells treated with 1 ug/mL of compound at 5 h. virus titer 4.3*10e9; type: functional, Cercopithecidae
[21] = tested on: CV-1; assay: Compound was evaluated for its failure of virucidal activity in poliovirus infected CV-1 cells at 5 ug/mL. virus titer 7.6*10e7 PFU/mL; type: functional, Cercopithecidae
[22] = tested on: CV-1; assay: Compound was evaluated for its failure of virucidal activity in poliovirus infected CV-1 cells at 0.5 ug/mL. virus titer 6.4*10e7 PFU/mL; type: functional, Cercopithecidae
[23] = tested on: CV-1; assay: Effect on time of addiction in poliovirus infected CV-1 cells treated with 1 ug/mL of compound at 1 h. virus titer 3.6*10e8; type: functional, Cercopithecidae

Q: With `CC(C)c1ccc(NC(=O)c2ccc(NS(=O)(=O)N(C)C)cc2)cc1` as the compound, how does the EC50 [1] read?
A: 0.1 mg/L (≈ 0.277 µM)

Q: And the EC50 [2]?
A: 0.21 mg/L (≈ 0.581 µM)

Q: What about the Chemotherapeutic index [3] of the same compound?
A: 10

Q: For `CCCCCc1ccc(NC(=O)c2ccc(NS(=O)(=O)N(C)C)cc2)cc1`, which EC50 [1] is on record?
A: 0.51 mg/L (≈ 1.31 µM)

Q: And the EC50 [2]?
A: 0.32 mg/L (≈ 0.822 µM)

Q: What about the Chemotherapeutic index [3] of the same compound?
A: 4

Q: What does the source list for `CCCc1ccc(NC(=O)c2ccc(NS(=O)(=O)N(C)C)cc2)cc1`?
A: EC50 [1]: 0.15 mg/L (≈ 0.415 µM); EC50 [2]: 0.16 mg/L (≈ 0.443 µM); Chemotherapeutic index [3]: 6

Q: Which results are given for `CN(C)S(=O)(=O)Nc1ccc(C(=O)Nc2ccc(C(F)(F)F)cc2)cc1`?
A: EC50 [1]: 0.17 mg/L (≈ 0.439 µM); EC50 [2]: 0.18 mg/L (≈ 0.465 µM); Chemotherapeutic index [3]: 19

Q: Which results are given for `CN(C)S(=O)(=O)Nc1ccc(C(=O)Nc2ccc(Br)cc2)cc1`?
A: ED50 [4]: 0.6 mg/L (≈ 1.51 µM); EC50 [1]: 0.26 mg/L (≈ 0.653 µM); Inhibition [5]: 12%; ED50 [6]: 0.68 mg/L (≈ 1.71 µM); ED50 [7]: 5.2 mg/L (≈ 13.1 µM); ED50 [8]: 0.42 mg/L (≈ 1.05 µM); Inhibition [9]: 0%; EC50 [2]: 0.3 mg/L (≈ 0.753 µM); Chemotherapeutic index [3]: 600; ED50 [10]: 0.68 mg/L (≈ 1.71 µM); Inhibition [11]: 0%; ED50 [12]: 4 mg/L (≈ 10 µM)

Q: What does the source list for `Cc1ccc(NC(=O)c2ccc(NS(=O)(=O)N(C)C)cc2)cc1`?
A: EC50 [1]: 0.38 mg/L (≈ 1.14 µM); EC50 [2]: 0.54 mg/L (≈ 1.62 µM); Chemotherapeutic index [3]: 370

Q: With `CN(C)S(=O)(=O)Nc1cccc(/C(=N/O)c2cccc(N)c2)c1` as the compound, how does the EC50 [2] read?
A: 0.7 mg/L (≈ 2.09 µM)

Q: And the Chemotherapeutic index [13]?
A: 66

Q: How did the EC50 [1] turn out when `CCCCCCc1ccc(NC(=O)c2ccc(NS(=O)(=O)N(C)C)cc2)cc1` was run?
A: 0.24 mg/L (≈ 0.595 µM)

Q: And the EC50 [2]?
A: 0.16 mg/L (≈ 0.396 µM)

Q: And the Chemotherapeutic index [3]?
A: 11

Q: What does the source list for `CN(C)S(=O)(=O)Nc1ccc(C(=O)Nc2ccc(I)cc2)cc1`?
A: EC50 [1]: 0.3 mg/L (≈ 0.674 µM); EC50 [2]: 0.3 mg/L (≈ 0.674 µM); Chemotherapeutic index [3]: 5

Q: For `COc1ccc(/C(=N\O)c2cccc(NS(=O)(=O)N(C)C)c2)cc1`, which ED50 [4] is on record?
A: 0.44 mg/L (≈ 1.26 µM)

Q: And the ED50 [6]?
A: 0.29 mg/L (≈ 0.83 µM)

Q: What about the ED50 [8] of the same compound?
A: 0.26 mg/L (≈ 0.744 µM)

Q: And the EC50 [2]?
A: 0.26 mg/L (≈ 0.744 µM)

Q: What about the Chemotherapeutic index [3] of the same compound?
A: 56

Q: What about the EC50 [14] of the same compound?
A: 0.29 mg/L (≈ 0.83 µM)

Q: What about the ED50 [15] of the same compound?
A: 0.75 mg/L (≈ 2.15 µM)

Q: What about the ED50 [12] of the same compound?
A: 0.64 mg/L (≈ 1.83 µM)

Q: How did the ED50 [4] turn out when `CN(C)S(=O)(=O)Nc1ccc(C(=O)NCCCCc2ccccc2)cc1` was run?
A: 0.12 mg/L (≈ 0.32 µM)

Q: What about the Inhibition [16] of the same compound?
A: 24.4%

Q: And the EC50 [1]?
A: 0.13 mg/L (≈ 0.346 µM)

Q: And the Inhibition [17]?
A: 61%

Q: And the Inhibition [18]?
A: 88.3%

Q: And the ED50 [6]?
A: 0.12 mg/L (≈ 0.32 µM)

Q: What about the ED50 [7] of the same compound?
A: 0.4 mg/L (≈ 1.07 µM)

Q: And the ED50 [8]?
A: 0.09 mg/L (≈ 0.24 µM)

Q: And the Inhibition [19]?
A: 87.8%

Q: And the EC50 [2]?
A: 0.09 mg/L (≈ 0.24 µM)

Q: What about the Inhibition [20] of the same compound?
A: 0%

Q: What about the Chemotherapeutic index [3] of the same compound?
A: 18

Q: What about the Inhibition [21] of the same compound?
A: 3%

Q: What about the Inhibition [22] of the same compound?
A: 10%

Q: What about the Inhibition [23] of the same compound?
A: 91.2%

Q: And the ED50 [15]?
A: 0.7 mg/L (≈ 1.86 µM)

Q: And the ED50 [10]?
A: 0.13 mg/L (≈ 0.346 µM)

Q: And the Inhibition [11]?
A: 0%

Q: And the ED50 [12]?
A: 0.42 mg/L (≈ 1.12 µM)
